Compounds with a hit are over-represented: about 2% of the library has one in this group of screens.
ASAP1 inh: ASAP1 ArfGAP inhibition; ASAP1-stimulated ARF1 GTP hydrolysis, GDP FP detection; actives 0.19% (n = 360,000); Q9ULH1; AID 624377; inhibition, % at 16.5 µM; in the data active = inhibition above about 25%;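 also: 0% = vehicle with enzyme and substrate and 100% = no enzyme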
Target sequence (Q9ULH1 325-724 limits assumed): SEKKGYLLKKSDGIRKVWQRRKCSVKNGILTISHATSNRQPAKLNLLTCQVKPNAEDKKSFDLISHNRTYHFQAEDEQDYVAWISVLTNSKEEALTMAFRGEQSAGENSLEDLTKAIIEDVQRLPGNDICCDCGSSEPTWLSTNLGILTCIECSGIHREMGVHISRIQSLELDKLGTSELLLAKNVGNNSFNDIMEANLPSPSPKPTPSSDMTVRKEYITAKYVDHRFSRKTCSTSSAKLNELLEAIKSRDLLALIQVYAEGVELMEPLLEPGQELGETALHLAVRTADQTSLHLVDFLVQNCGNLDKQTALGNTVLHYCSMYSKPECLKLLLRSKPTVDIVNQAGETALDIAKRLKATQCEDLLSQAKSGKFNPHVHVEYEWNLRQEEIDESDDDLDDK
MBD2 inh: MBD2-methylated oligo binding inhibition; Q9UBB5; TR-FRET, MBD2 binding to methylated oligonucleotide; inhibition, % at 4.4 µM; actives 0.31% (n = 370,000); AID 686964; in the data active = inhibition above about 13%
LEDGF integ inh: blocks HIV-1 LEDGF/p75-dependent DNA integration. TR-FRET IN-LEDGF/p75 DNA integration, Eu/Cy5. inhibition, % at 3.7 µM. actives 0.64% (n = 370,000). AID 743269;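 active = inhibition above the screen-wide mean plus 3 SD, cut at about 13% in these data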;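 also: signal is the Cy5 over europium emission ratio at 671 and 618 nm; 0% = plate median of compound wells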
UHRF1 MBD2 ctr: blocks human UHRF1 binding to methylated DNA; AID 687016; UHRF1 binding to methylated oligo, TR-FRET; actives 0.75% (n = 370,000); Q96T88; inhibition, % at 4.4 µM; in the data active = inhibition above about 21%;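 also: UHRF1 SRA domain binding a hemimethylated CpG hairpin DNA probe; 0% = median of test compound wells and 100% = reference inhibitor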
ARFGAP1 inhibitor: inhibitors of rat ARFGAP1 | Q62848 | Arfgap1-stimulated ARF1 GTP hydrolysis, GDP FP detection | inhibition, % at 16.5 µM | actives 0.26% (n = 360,000);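 active = inhibition above a per-plate limit, mean inhibition of low control wells plus 3 SD, cut at about 25% in these data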;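 also: 0% = DMSO wells with enzyme and 100% = wells lacking Arfgap1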
Target sequence (Q62848 1-136 limits assumed): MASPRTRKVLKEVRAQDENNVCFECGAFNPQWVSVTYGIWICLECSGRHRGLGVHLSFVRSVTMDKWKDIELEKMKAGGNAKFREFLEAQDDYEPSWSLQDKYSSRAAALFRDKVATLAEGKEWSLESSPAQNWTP
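Assay system: Rat Arfgap1 GAP domain (His6, aa 1-136), purified enzyme | Buffer or medium: HEPES 25 mM pH 7.5, NaCl 150 mM, MgCl2, DTT | Schedule: GTP hydrolysis reaction 2 h at 25 °C | Signal: FP of antibody-bound GDP Alexa 633 tracer, ex 620/em 688 nm | Measure: Percent inhibition of Arfgap1-stimulated GTP hydrolysis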
TCR CD3 inh: inhibitors of human TCR-CD3 interaction; inhibition, % at 9.4 µM; TAMRA-labeled TCR probe fluorescence, biochemical; actives 0.37% (n = 360,000);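 also: recombinant mutant TCR 2C K166C tagged with TAMRA read by polarization; 0% = receptor in buffer alone and 100% = receptor with positive control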
BSA probe FL: counter-screen for TCR-CD3 interaction inhibitors: BSA probe | inhibition, % at 9.4 µM | TAMRA-labeled BSA probe fluorescence counterscreen | actives 10% (n = 1,200) | AID 652035 | shares compounds with TCR CD3 inh; in the data active = inhibition above about 23%;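 also: 0% = buffer low control and 100% = reference high control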
TCR-CD3 inh conf: TCR-CD3 interaction inhibition, confirmation; shares compounds with TCR CD3 inh; TAMRA-labeled TCR probe fluorescence binding assay; inhibition, % at 9.4 µM; actives 48% (n = 1,200)
UHRF1 DNA bind: UHRF1 methyl-oligo binding inhibition as MBD2 counter-screen; inhibition, % at 4.4 µM; actives 25% (n = 1,000); shares compounds with MBD2 inh; UHRF1 binding to methylated oligonucleotide, TR-FRET; in the data active = inhibition above about 21%;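 also: UHRF1 SRA domain binding a labeled hemimethylated CpG hairpin DNA; 0% = vehicle only and 100% = reference inhibitor with vehicle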
MBD2 DBD conf: MBD2-DBD methyl-DNA binding inhibition, TR-FRET confirmation; shares compounds with MBD2 inh; TR-FRET MBD2-DBD binding to methylated oligonucleotide; inhibition, % at 4.4 µM; actives 26% (n = 1,000); in the data active = inhibition above about 14%
IN multimer up: counter-screen for LEDGF/p75 integration inhibitors: HIV-1 integrase multimerization activators | shares compounds with LEDGF integ inh | actives 17% (n = 2,000) | TR-FRET HIV-1 integrase multimerization, biochemical | activation, % at 7.7 µM | AID 1053131; in the data active = activation above about 8.9%
TRFRET interf: optically interferes with TR-FRET readout in LEDGF counter-screen | shares compounds with LEDGF integ inh | TR-FRET optical interference counterscreen, HIV-1 IN multimerization | inhibition, % at 7.7 µM | 2,000 tested, under 10 active;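 active = inhibition above the mean over all tested compounds plus 3 SD, which no compound reached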;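 also: 0% = integrase with antibodies and DMSO and 100% = antibodies without integrase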
LEDGF integ conf: confirmation of HIV-1 LEDGF/p75-dependent integration inhibitors; shares compounds with LEDGF integ inh; TR-FRET LEDGF/p75-dependent HIV-1 integration, biochemical; inhibition, % at 3.7 µM; actives 36% (n = 2,000); AID 1053136; in the data active = inhibition above about 14%
Numbers without * were called inactive; nt = no result shown. Rule as the data show it, unless noted: active = inhibition above about 19%; inactive = the rest.

SMILES	ASAP1 inh	MBD2 inh	LEDGF integ inh	UHRF1 MBD2 ctr	ARFGAP1 inhibitor	TCR CD3 inh	BSA probe FL	TCR-CD3 inh conf	IN multimer up	TRFRET interf	LEDGF integ conf	others
COc1ccc(/C=N/NC(=O)c2cc(O)c(O)c(O)c2)cc1Cn1cc([N+](=O)[O-])cn1	9	15*	69*	28*	-9	63*	-10	78*	54*	-270	87*	UHRF1 DNA bind=20;MBD2 DBD conf=14*
COC(=O)/C(=C/Nc1ccc(O)cc1)[N+](=O)[O-]	2	-8	25*	2	11	99*	3	-1	5	-16	-1
O=c1cc2oc3cc(O)c(O)cc3c(-c3ccccc3[N+](=O)[O-])c-2cc1O	5	13	86*	41*	-4	101*	-13	83*	11*	-55	86*
C[C@H]1[C@@H](OC(=O)NCc2ccc(C(F)(F)F)cc2)CC[C@@]23CCCN2C(=O)CCC[C@@H]13	nt	0	-1	1	nt	nt	nt	nt	nt	nt	nt
CCOC(=O)[C@]12CCCC=C1N(CCCOC)C(=O)[C@@H]2CC(=O)N1CCC(c2ccccc2)CC1	nt	-1	-2	0	nt	nt	nt	nt	nt	nt	nt
CC1CCC2(CC1)NC(=O)N(CC(=O)Nc1ccc(F)cc1)C2=O (stereo not given)	-3	2	-5	-1	16	-1	nt	nt	nt	nt	nt
O=C(NC1CC1)c1c(O)c2ccccc2[nH]c1=O	3	1	-1	0	2	6	nt	nt	nt	nt	nt
Nc1ccc(N(CCO)CCO)cc1	-49	-9	24*	7	-39	27*	19	12	12*	-62	28*
O=c1c(-c2ccc(O)cc2)coc2cc(O)cc(O)c12	2	0	-2	1	nt	-8	nt	nt	nt	nt	nt
NC1=NC(=O)/C(=C\c2ccco2)S1	-14	24*	62*	68*	-14	23*	-5	17	30*	-106	50*	UHRF1 DNA bind=47*;MBD2 DBD conf=24*
CC1(C(=O)NCc2ccccc2)Cc2c(-c3ccc(C(N)=O)cc3)ccnc2O1 (stereo not given)	-11	3	-4	6	7	1	nt	nt	nt	nt	nt
Cc1ccccc1NC(=O)c1cccc(NC(=O)c2c(C(=O)O)cccc2[N+](=O)[O-])c1	-2	4	1	0	3	2	nt	nt	nt	nt	nt
CCCCNC(=O)C1(C)CCN1Cc1cc(C)ccc1C (stereo not given)	5	6	3	1	11	6	nt	nt	nt	nt	nt
O=C(NCC(c1ccco1)N1CCN(c2ccc(F)cc2)CC1)C1CCCCC1 (stereo not given)	-6	-4	2	0	14	-2	nt	nt	nt	nt	nt
c1coc(CSSCc2ccco2)c1	-12	32*	46*	83*	-14	20*	4	6	0	-2	11
CCN(Cc1cccs1)c1ncnc2ccc(-c3ccc4c(c3)OCO4)cc12	nt	0	0	5	nt	nt	nt	nt	nt	nt	nt
C/C(=C\C(=O)c1cccnc1)Nc1ccc(O)cc1	13	-5	17*	-1	2	89*	5	1	2	-8	-2
C[C@@H]1CN([C@H](C)CO)S(=O)(=O)c2ccc(C#Cc3ccccc3)cc2O[C@@H]1CN(C)C(=O)CN(C)C	-14	3	-5	-2	7	-1	nt	nt	nt	nt	nt
C/C(=C\C(=O)c1ccccc1)Nc1ccc(O)cc1	13	-6	20*	1	11	48*	-3	1	3	-14	0
CN(CCC#N)C(=O)COC(=O)c1c2c(nc3ccccc13)/C(=C\c1ccco1)CC2	12	20*	50*	41*	-24	34*	-11	34*	21*	-104	70*	UHRF1 DNA bind=35*;MBD2 DBD conf=29*
CCNc1nc(NC(C)C)nc(N(C#N)CC(=O)OC)n1	-11	32*	18*	63*	5	22*	4	4	-1	4	2	UHRF1 DNA bind=7;MBD2 DBD conf=4
COC(=O)C1C(O)=C(C=Nc2ccc(N)cc2)C(=O)CC1(C)C (stereo not given)	4	-4	40*	4	-2	26*	-5	1	2	-12	-6
Oc1ccc(NCc2cccc(OCc3ccc(F)cc3)c2)cc1	16	-7	14*	-2	5	25*	5	4	5	-26	26*
CCOc1ccc(OCCNC2CCCC2)cc1	-1	-1	-1	3	-2	-8	nt	nt	nt	nt	nt
CC1NC(=O)c2ccccc2-n2c1nc1ccc(F)cc1c2=O (stereo not given)	13	-4	0	-2	5	-2	nt	nt	nt	nt	nt
SMILES	ASAP1 inh	MBD2 inh	LEDGF integ inh	UHRF1 MBD2 ctr	ARFGAP1 inhibitor	TCR CD3 inh	BSA probe FL	TCR-CD3 inh conf	IN multimer up	TRFRET interf	LEDGF integ conf	others
O=C1/C(=C/C=C/c2ccco2)SC(=S)N1NS(=O)(=O)c1ccccc1	-4	69*	71*	97*	-26	22*	-14	21*	20*	-73	76*	UHRF1 DNA bind=88*;MBD2 DBD conf=51*
CCO/C(C)=N/Oc1cnc2ccccc2c1	3	1	-1	-2	14	0	nt	nt	nt	nt	nt
CCCCCNC(=O)C(c1cccc2ccccc12)n1c(=O)c(-c2ccco2)nc2ccccc21 (stereo not given)	-6	0	-1	-3	-1	-12	nt	nt	nt	nt	nt
COc1cccc2c1C(=O)c1c(O)c3c(c(O)c1C2=O)CC(O)(C(C)=O)CC3OC1CC(N(C)C)C(O)C(C)O1 (stereo not given)	7	111*	14*	96*	5	156*	176*	145*	3	-16	32*	UHRF1 DNA bind=101*;MBD2 DBD conf=111*
CCC(CNc1cc(OC)cc2cccnc12)NC1CCCCC1 (stereo not given)	18	-16	58*	9	7	126*	17	14	6	-22	76*
N#C/C(=C\c1ccc(O)c(O)c1)C(=O)c1ccc(O)c(O)c1	-1	19*	91*	64*	3	23*	12	72*	20*	-101	90*	UHRF1 DNA bind=67*;MBD2 DBD conf=29*

Bioassay records: PubChem BioAssay, The Scripps Research Institute Molecular Screening Center
